Experimental data from ChEMBL document CHEMBL3751709, “Concise Synthesis of Spergualin-Inspired Molecules With Broad-Spectrum Antibiotic Activity” (2015).
Converted amounts (≈) assume the structure as drawn. The source made the active and inactive calls. The calls are words filed in the database; no cut-off is given here.

How the values were obtained:
Assay type in all cases: functional
[1] = tested on: Bacillus anthracis; test: Antimicrobial activity against Bacillus anthracis 34F2 Sterne after 24 hrs by double dilution method
[2] = tested on: Staphylococcus aureus; test: Antimicrobial activity against Staphylococcus aureus RN4220 after 24 hrs by double dilution method
Procedure, shortened: (§1)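 Double (2-fold) dilution series added to inoculum at OD600 0.1, giving final 256 to 2 μg/mL. H. influenzae was scraped from agar into supplemented BHI medium. Other strains were diluted from an overnight LB culture (37 °C, 200 rpm) into LB. Plates were covered and shaken at 200 rpm, 37 °C, for 24 h before MIC was read. At least two runs in triplicate.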

[3] = tested on: Escherichia coli; test: Antimicrobial activity against Escherichia coli K-12 MG1655 after 24 hrs by double dilution method; procedure, shortened: as §1
[4] = tested on: Bacillus cereus; test: Antimicrobial activity against Bacillus cereus ATCC 11778 after 24 hrs by double dilution method; procedure, shortened: as §1
[5] = tested on: Bacillus subtilis; test: Antimicrobial activity against Bacillus subtilis 168 after 24 hrs by double dilution method; procedure, shortened: as §1
[6] = tested on: Haemophilus influenzae; test: Antimicrobial activity against Haemophilus influenzae ATCC 51907 after 24 hrs by double dilution method; procedure, shortened: as §1
[7] = tested on: Staphylococcus aureus; test: Bactericidal activity against Staphylococcus aureus RN4220 8 to 16 ug/ml at after 4 to 24 hrs by time kill assay
Procedure, shortened: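 Time-kill: 5 mL S. aureus cultures at OD600 0.1 were treated with compound (final 8 to 16 μg/mL) or DMSO. 100 μL was sampled at 0, 4 and 24 h, serially diluted 10-fold in sterile PBS, and 2 μL spotted on LB agar to count CFUs.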

Row | SMILES | MIC [1] | MIC ([2]; RN4220, 24 h) | MIC ([3]; K-12 MG1655, 24 h) | MIC ([4]; ATCC 11778, 24 h) | MIC ([5]; subsp. subtilis str. 168, 24 h) | MIC [2] | MIC [3] | MIC [6] | MIC [4] | MIC ([5]; subsp. subtilis str. 168) | Activity [1] | Activity [2] | Activity [3] | Activity [6] | MIC ([6]; ATCC 51907, 24 h) | Activity [4] | Activity [7] | Activity ([5]; subsp. subtilis str. 168)
1 | N=C(N)NCCCC[C@H](O)CC(=O)N[C@@H](O)C(=O)NCCCCNCCCN | 12.5 µg/mL (≈ 31 µM) | 6.25 µg/mL (≈ 15.5 µM) | 50 µg/mL (≈ 124 µM) | 50 µg/mL (≈ 124 µM) | 6.25 µg/mL (≈ 15.5 µM) | – | – | – | – | – | – | – | – | – | – | – | – | –
2 | O=C(O)CCS | inactive | – | – | – | – | inactive | inactive | inactive | inactive | inactive | – | – | – | – | – | – | – | –
3 | NCCCCNC(=O)C(c1ccc(Br)cc1)N(Cc1ccccc1)C(=O)CCS (stereo not drawn) | 4 µg/mL (≈ 8.36 µM) | 8 µg/mL (≈ 16.7 µM) | 32 µg/mL (≈ 66.9 µM) | 8 µg/mL (≈ 16.7 µM) | 4 µg/mL (≈ 8.36 µM) | – | – | – | – | – | Dose-dependent effect | Dose-dependent effect | Dose-dependent effect | Dose-dependent effect | 16 µg/mL (≈ 33.4 µM) | Dose-dependent effect | >3 log10CFU | Dose-dependent effect
4 | CC(C)SCC(=O)NCC(=O)NCc1ccccc1 | > 128 µg/mL | > 128 µg/mL | > 128 µg/mL | > 128 µg/mL | > 128 µg/mL | – | – | – | – | – | – | – | – | – | > 128 µg/mL | – | – | –
5 | CCC(C)C(=O)NCC(=O)N1CCN(Cc2ccccc2)CC1 (stereo not drawn) | > 128 µg/mL | > 128 µg/mL | > 128 µg/mL | > 128 µg/mL | > 128 µg/mL | – | – | – | – | – | – | – | – | – | > 128 µg/mL | – | – | –
6 | CC(C)C1CCC(C(=O)NCC(=O)NCc2ccccc2)CC1 (stereo not drawn) | > 128 µg/mL | > 128 µg/mL | > 128 µg/mL | > 128 µg/mL | > 128 µg/mL | – | – | – | – | – | – | – | – | – | > 128 µg/mL | – | – | –
7 | O=Cc1ccc(Br)cc1 | inactive | – | – | – | – | inactive | inactive | inactive | inactive | inactive | – | – | – | – | – | – | – | –
8 | NCCCCNCCCN | inactive | – | – | – | – | inactive | inactive | inactive | inactive | inactive | – | – | – | – | – | – | – | –
9 | CN(C)[C@@H]1C(O)=C(C(N)=O)C(=O)[C@@]2(O)C(O)=C3C(=O)c4c(O)cccc4[C@@](C)(O)[C@H]3C[C@@H]12 [TETRACYCLINE] | < 2 µg/mL | < 2 µg/mL | < 2 µg/mL | < 2 µg/mL | < 2 µg/mL | – | – | – | – | – | – | – | – | – | < 2 µg/mL | – | – | –
10 | N#Cc1ccc(C(=O)N(CCCc2ccccc2)CC(=O)N2CCNCC2)cc1 | > 128 µg/mL | > 128 µg/mL | > 128 µg/mL | > 128 µg/mL | > 128 µg/mL | – | – | – | – | – | – | – | – | – | > 128 µg/mL | – | – | –
11 | CCCC(=O)N(Cc1ccccc1)C(C(=O)NCCCCN)c1ccc(Br)cc1 (stereo not drawn) | 32 µg/mL (≈ 69.5 µM) | 32 µg/mL (≈ 69.5 µM) | 256 µg/mL (≈ 556 µM) | 32 µg/mL (≈ 69.5 µM) | 16 µg/mL (≈ 34.8 µM) | – | – | – | – | – | – | – | – | – | 64 µg/mL (≈ 139 µM) | – | – | –
12 | NCc1ccccc1 | inactive | – | – | – | – | inactive | inactive | inactive | inactive | inactive | – | – | – | – | – | – | – | –
